Experimental data from ChEMBL document CHEMBL4229443, “Activation studies with amines and amino acids of the α-carbonic anhydrase from the pathogenic protozoan Trypanosoma cruzi” (Bioorg Med Chem, 2018).

Compound: N[C@@H](Cc1c[nH]c2ccccc12)C(=O)O
Experiment: Activation of Trypanosoma cruzi CA assessed as Kcat at 10 uM preincubated for 15 mins followed by CO2 addition by stopped-flow assay (reference value: 1.2 10^6/s)
How it was run: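 kcat of recombinant TcCA measured with 10 µM activator after 15 min pre-incubation at room temperature. Stopped-flow CO2 hydration in 10 mM Hepes pH 7.5 with 0.1 M Na2SO4 and 0.2 mM phenol red (557 nm), 25 °C. Initial velocities from the first 5–10% of the reaction, uncatalyzed rate subtracted. Mean of at least three determinations.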

B1: Carbonic anhydrase-like protein, putative (Trypanosoma cruzi (strain CL Brener)), Q4CVY4 (protein)
chain: MTCGIRRGEGREGSKMVKAVIFSLLCLHVHALMSPVSAENGYTTAGLPREKPQGPQWGYTNLTAWPKLCQTGKQQSPVSFSELQPNEVVHRKDMGPLVFSRDCKFAAEKTSLKIENEVNTISVRFIPLDDPTNKFPSLCTVRDPTDPDSPEYHLVSMHFHSPAEHVLPCANPDAELHLVFAHTQQSRQPHLMVVVVQLVASDKINSTSVAALKHILLDGSLPPKRAVTTCTLTENMTIAGFLPQSGSYFAYNGSLTTPPCTEGVLFVVLTSPQIISKTALERLVEAFQRARPGNHNGNHRPTQPLNGRVVYHFVDMHHMNYSMCMRDMENHHTNSSQMAGMSGAMQHMNCSMCMRNMENHHKNSSQMEGMSGAMQHMNCSMCMRNMENHHKNSSQMAGMSGAMQHMNCSMCMRNMENHHTNSSQMAGMSGAMQHMNCSMCMRNMENHHKNSSQMAGMSGAMQHMNCSMCMRNMENHHTNSSQMAGMSGAMQHMNCSMCMRNMENHHTNSSQMAGMSGAMQHMNCSMCMRNMENHHKNSSQMEGMSSEEMSMMERSANESSGAQLAGLASEENATNTSSAPANKWPHQFNSRERLFLIAAALVLLLVTFILYRWRNSSARETETESLFRSHEGYGTTNP
B1 was tested, and the kcat was 7.8 ×10⁶ /s.
